Screens deposited in PubChem by Sanford-Burnham Center for Chemical Genomics.
Hits are enriched below; roughly 1.5% of the tested compounds scored in any of these assays.
APJ antag: antagonists of human apelin receptor APJ, primary screen, CHO-K1 cells, beta-arrestin complementation, luminescence. inhibition, % at 20 µM. P35414. 0.32% of 330,000 active;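 active = inhibition above about 40% at 20 µM, limit read from the data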;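 note: cells challenged with 10 nM apelin-13 agonist together with compound; plate controls were apelin-13 plus DMSO wells for no effect and DMSO wells lacking apelin-13 for full effect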
APJ agonist: agonists of human apelin receptor APJ, primary screen, CHO-K1 cells, PathHunter beta-arrestin, luminescence. 0% DMSO wells, 100% apelin. activation, % at 20 µM. 0.11% of 330,000 active;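 active = activation more than six SD over the plate average, tested at 20 µM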;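 note: 0% = DMSO alone and 100% = apelin-13 at 10 nM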
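Test system: CHO-K1 APJ beta-arrestin complementation cell line. Amount: cell density 1000 per well. Controls: DMSO negative, 10 nM Apelin-13 positive. Signal: luminescent beta-gal fragment complementation, chemiluminescent substrate. Read-out basis: agonist-driven arrestin binding to APJ. Timing: compound stimulation 90 min at 25 °C, detection 60 min.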
CCR6 antagonist: CCR6 receptor antagonists, primary screen, cell-based, CHO-K1, luminescence, beta-arrestin, uHTS; CHO-K1 CCR6 PathHunter beta-arrestin, CCL20-stimulated; inhibition, % at 20 µM; 0.49% of 340,000 active;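 active = compounds whose inhibition of the agonist-driven luminescence signal at 20 µM reaches about 50%, limit read from the data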;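 note: cells stimulated with CCL20 at 14 nM final; plate controls were DMSO with CCL20 for no effect and DMSO without agonist for full effect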
Target sequence (P51684 whole entry, looked up): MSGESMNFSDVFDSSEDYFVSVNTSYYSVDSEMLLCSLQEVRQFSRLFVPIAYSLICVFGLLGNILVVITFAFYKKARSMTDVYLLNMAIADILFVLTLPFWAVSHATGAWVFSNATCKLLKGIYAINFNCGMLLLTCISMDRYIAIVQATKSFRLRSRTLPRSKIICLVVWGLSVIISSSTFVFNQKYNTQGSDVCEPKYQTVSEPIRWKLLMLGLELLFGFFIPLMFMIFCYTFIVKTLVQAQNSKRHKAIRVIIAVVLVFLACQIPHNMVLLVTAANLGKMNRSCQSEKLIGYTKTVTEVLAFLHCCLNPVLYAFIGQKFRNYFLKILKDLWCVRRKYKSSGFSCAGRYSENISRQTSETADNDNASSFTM
CXCR6 block: CXCR6 receptor inhibitors, primary screen, cell-based, beta-arrestin, luminescence, CHO-K1 PathHunter, 1536-well; C-X-C chemokine receptor type 6 (Homo sapiens), O00574; AID 602244, 2012; inhibition, % at 20 µM; 0.36% of 360,000 active; in the data active = inhibition above about 34%, passing the limit was not always enough;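 note: antagonist mode with CXCL16 agonist at 10 nM final; 0% = 10 nM CXCL16 with DMSO and 100% = unstimulated wells without agonist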
EBI2 antag: EBI2 receptor antagonists, beta-arrestin recruitment, primary screen, cell-based, luminescence, 7a,25-OHC stimulation, uHTS; 0.81% of 360,000 active; G-protein coupled receptor 183 (Homo sapiens), P32249; inhibition, % at 5 µM; 7a,25-OHC stimulated; AID 651636, 2012; in the data active = inhibition above about 38%;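 note: enzyme fragment complementation signal reports receptor beta-arrestin coupling in cells; 0% = agonist plus DMSO wells and 100% = wells without agonist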
EBI2 conf: EBI2 antagonist hit retest, beta-arrestin, confirmation, cell-based, single concentration, luminescence, 7a,25-OHC stimulation; shares compounds with EBI2 antag; 7a,25-OHC antagonism; inhibition, % at 5 µM; 29% of 2,400 active; AID 651997, 2013;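 active = inhibition of at least 50%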
EBI2 agonist: EBI2 agonist activity of antagonist hits, confirmation, counter-screen for EBI2 antagonist project, cell-based, single concentration, agonist mode, luminescence | 2,400 tested, under 10 active | AID 652000, 2013 | EBI2-expressing cells, 60 min; 0% vehicle, 100% 7α,25-dihydroxycholesterol control | shares compounds with EBI2 antag | activation, % at 5 µM;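 active = activation of at least 50%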
bGal counter: E. coli beta-galactosidase enzyme inhibition, confirmation, counter-screen for EBI2 antagonist project, biochemical, luminescence, single concentration | shares compounds with EBI2 antag | purified beta-galactosidase, luminescent Galacton Star, 15 min | inhibition, % at 5 µM | 1% of 2,400 active | AID 652176, 2013;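 active = replicate-average signal at least 3 plate SD below neutral wells, shown as high inhibition, flagging enzyme-inhibiting false positives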;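 note: 0% = DMSO wells with enzyme and 100% = wells lacking enzyme; higher means stronger loss of beta-gal luminescence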
Numbers without * were called inactive.

`O=C(O)c1ccccc1C(=O)Nc1ccccc1` gave APJ antag 5, APJ agonist -2, CCR6 antagonist -5, CXCR6 block 0 and EBI2 antag 8.
`C[C@@H](c1ccccc1)N1C[C@@H](COCc2ccccc2)Oc2cc(N3CCC[C@H]3CO)ccc2S1(=O)=O` gave CXCR6 block 8 and EBI2 antag 24.
For O=C(/C=C/c1ccc2ccccc2n1)N1CCN(S(=O)(=O)c2ccc(F)cc2)CC1 the results were APJ antag 5, APJ agonist -5, CCR6 antagonist 19, CXCR6 block -8, EBI2 antag 50*, EBI2 conf 39, EBI2 agonist 1 and bGal counter 11.
Screening O=C(O)c1cc([N+](=O)[O-])ccc1N1CCCCC1 returned APJ antag 1, APJ agonist -4, CCR6 antagonist 13, CXCR6 block 9 and EBI2 antag -2.
Screening O=C(/C=C/c1ccccc1)N1CCCN(C(=O)/C=C/c2ccccc2)CC1 returned APJ antag 6, APJ agonist -4, CCR6 antagonist -2, CXCR6 block -8, EBI2 antag 79*, EBI2 conf 53*, EBI2 agonist -1 and bGal counter -13.
For Cc1ccc(S(=O)(=O)NC(=O)C2(C)CCN2C(=O)CC2CCCCC2)nc1 (configuration not stated) the results were CXCR6 block -4 and EBI2 antag -5.
For COc1cc2c(cc1[N+](=O)[O-])-c1ccc([N+](=O)[O-])cc1C2=NNC(N)=S the results were CXCR6 block 25 and EBI2 antag -11.
For CC(=O)c1c(C)[nH]c(C(=O)NCC2CCCCC2)c1C the results were APJ antag 1, APJ agonist -1, CCR6 antagonist 15, CXCR6 block -1 and EBI2 antag 5.
`Nc1nnc(SCC(=O)NNC(=O)c2ccc(F)cc2)s1` gave APJ antag -1, APJ agonist -3, CCR6 antagonist 3, CXCR6 block 2 and EBI2 antag -16.
For Cc1cc(O)ccc1C1(c2ccc(O)cc2C)OC(=O)c2ccccc21 the results were APJ antag 5, APJ agonist 2, CCR6 antagonist 28, CXCR6 block 5 and EBI2 antag -12.
For O=C(C[C@@H]1C/C=C\C[C@H](Cc2ccc(F)cc2)C(=O)OC[C@H]2CCCN2C1=O)NCCO the results were APJ antag 1, APJ agonist -4, CCR6 antagonist 12, CXCR6 block -2 and EBI2 antag -7.
For COc1ccc(C(O)(C(=O)NNc2ccc(C)cc2)c2cccs2)cc1 (configuration not stated) the results were APJ antag 31, APJ agonist -20, CCR6 antagonist 13, CXCR6 block -3 and EBI2 antag -3.
COc1ccc([C@H]2CC(=O)C=C(c3ccc(OC)c(F)c3)C2)cc1 was read as APJ antag 3, APJ agonist -3, CCR6 antagonist 6, CXCR6 block 4, EBI2 antag 51*, EBI2 conf 46, EBI2 agonist -1 and bGal counter -4.
Screening COc1ccc(/C=C/CN2CCC(C(=O)NC(c3ccc(F)cc3)c3ccc4ccccc4n3)CC2)cc1 (configuration not stated) returned CXCR6 block 10, EBI2 antag 60*, EBI2 conf 26, EBI2 agonist -1 and bGal counter -6.
Cc1ccc2nc(-c3ccncc3)cc(C(=O)Nc3ccc(F)cc3C)c2c1 was read as APJ antag 10, APJ agonist 1, CCR6 antagonist -7, CXCR6 block -1, EBI2 antag 51*, EBI2 conf 64*, EBI2 agonist 1 and bGal counter 8.
`Cc1ccc(NC(=O)c2ccc(S(=O)(=O)N3CCC(C)CC3)cc2)cc1` gave APJ antag 9, APJ agonist -1, CCR6 antagonist 6, CXCR6 block -3, EBI2 antag 53*, EBI2 conf 12, EBI2 agonist 2 and bGal counter 4.
`O=C(c1ccco1)N1CCN(C(=O)c2cc3c(s2)-c2ccccc2OC3)CC1` gave APJ antag 21, APJ agonist -1, CCR6 antagonist 19, CXCR6 block 2, EBI2 antag 70*, EBI2 conf 62*, EBI2 agonist 1 and bGal counter -1.
Screening N#Cc1nc(COc2ccc(F)cc2)oc1N1CCN(Cc2ccccc2)CC1 returned APJ antag 5, APJ agonist -5, CCR6 antagonist 14, CXCR6 block 6 and EBI2 antag 35.
Screening Cc1nn(C)cc1CN(C)C(=O)CCc1nnc(CCC2CCCCC2)o1 returned APJ antag -5, APJ agonist -3, CCR6 antagonist -2, CXCR6 block 2 and EBI2 antag 5.
Screening O=C(CCn1cnc2ccccc21)N/N=C/C=C/c1ccccc1 returned APJ antag 6, APJ agonist 1, CCR6 antagonist 8, CXCR6 block -4, EBI2 antag 46*, EBI2 conf 52*, EBI2 agonist 1 and bGal counter 5.
For COC(=O)c1ccc(C2C(Oc3ccc(OC)cc3)C(=O)N2CCc2ccc(F)cc2)cc1 (configuration not stated) the results were APJ antag 17, APJ agonist -2, CCR6 antagonist -10, CXCR6 block -1, EBI2 antag 42*, EBI2 conf 16, EBI2 agonist -1 and bGal counter -10.
`O=C(NCCc1ccc(Cl)cc1)C1CCCN1C(=O)Nc1ccccc1` (configuration not stated) gave APJ antag 21, APJ agonist -5, CCR6 antagonist 12, CXCR6 block 1 and EBI2 antag 1.
`COc1ccc2nc(SCC(=O)N3CC(=O)Nc4ccccc43)c(C#N)cc2c1` gave APJ antag -7, APJ agonist 2, CCR6 antagonist 9, CXCR6 block -2, EBI2 antag 57*, EBI2 conf 35, EBI2 agonist -1 and bGal counter 6.
Screening O=C(CCn1nnc2ccccc21)OCC(=O)c1ccc(F)cc1 returned APJ antag 2, APJ agonist 2, CCR6 antagonist 2, CXCR6 block -2 and EBI2 antag 5.
Screening O=C(CCNC(=O)c1ccccc1Cl)Nc1ccncc1 returned APJ antag 9, APJ agonist -2, CCR6 antagonist 0, CXCR6 block 0 and EBI2 antag 4.
